The test system of data set [1] is Staphylococcus aureus. Briefly: In vitro antibacterial activity was tested for Staphylococcus aureus UC-76. The data set is classed as functional. The procedure, abridged: (§1)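 Microtitration (microdilution) MIC determination in μg/mL against a panel of Gram-positive, Gram-negative and anaerobic organisms. Values come from duplicate or triplicate experiments and are stated accurate to ±50%.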

The next data set concerns Cutibacterium acnes. The data set is described as follows: In vitro antibacterial activity was tested for Propion acnes PA5-1. The data set is classed as functional. In outline: as §1
The subject of a further data set is Bacteroides fragilis. Briefly: In vitro antibacterial activity against Bacteroides fragilis BFA. The data set is classed as functional. In outline:
as §1

A further data set concerns Providencia rettgeri. Briefly: In vitro antibacterial activity was tested for Providencia rettgeri H1771. The data set is classed as functional. In outline: as §1
The next data set relates to Streptococcus pyogenes. Briefly: In vitro antibacterial activity was tested for Streptococcus pyogenes C203. Format: functional. The procedure, abridged:
as §1

The test system of the next data set is Clostridioides difficile. Briefly: In vitro antibacterial activity was tested for Clostridium diff CD1-1. Format: functional.
Data set [2] relates to Peptoniphilus asaccharolyticus. The data set is described as follows: In vitro antibacterial activity was tested for Pepto asac PA 3-1. Format: functional. The procedure, abridged:
as §1

In the next data set the test system is Streptococcus pneumoniae. Briefly: In vitro antibacterial activity was tested for Streptococcus pneumoniae SV-1. The data set is classed as functional. The procedure, abridged: as §1
Data set [3] has as its system Escherichia coli. The data set is described as follows: In vitro antibacterial activity was tested for Escherichia coli H560. The data set is classed as functional. In outline:
as §1

The next data set deals with Klebsiella pneumoniae. Briefly: In vitro antibacterial activity was tested for Klebsiella pneumoniae MGH-2. The data set is classed as functional. In outline: as §1
The species named for data set [4] is Mus musculus. Briefly: Phototoxic skin reaction in depilated female CD-1 mice. Format: toxicity, organism-based. The settings on record: in vivo. The procedure, abridged: (§2)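 Female CD-1 mice, depilated, given a single oral or subcutaneous dose. UVA (320–400 nm) exposure for 3 h, starting 1 h post-dose. Initial doses were 30, 100 and 300 mg/kg. PTD50 (dose giving phototoxic skin reaction in 50% of mice) derived by probit method. First day of positive reaction and no-effect dose taken from raw data.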

In the next data set the test system is Enterococcus faecalis. Briefly: In vitro antibacterial activity was tested for Streptococcus faecalis MGH-2. The data set is classed as functional. In outline: as §1
Data set [5] is filed under the species Mus musculus. Briefly: Phototoxic skin reaction in depilated female CD-1 mice. Format: functional. In outline:
as §2

Data set [6] has as its system Staphylococcus aureus. The data set is described as follows: In vitro antibacterial activity was tested for Staphylococcus aureus H228. The data set is classed as functional. The procedure, abridged:
as §1

Another data set concerns Pseudomonas aeruginosa. The data set is described as follows: In vitro antibacterial activity was tested for Pseudomonas aeruginosa UI-18. Format: functional. The procedure, abridged: as §1
Data set [7] deals with Escherichia coli. The data set is described as follows: In vitro antibacterial activity was tested for Escherichia coli Vogel. The data set is classed as functional. In outline:
as §1

In a further data set the test system is Clostridium perfringens. Briefly: In vitro antibacterial activity against Clostridium perfringens CP 3-1. Format: functional.
A further data set has as its system Enterobacter cloacae. Briefly: In vitro antibacterial activity was tested for Enterobacter cloacae HA2646. The data set is classed as functional.
Another data set deals with V79. Briefly: Clonogenic cytotoxicity against Chinese hamster V-79 cells. Format: functional, cell-based. The settings on record: Cricetulus griseus.

Converted amounts (≈) assume the structure as drawn.

A word on the MIC: it is the lowest concentration found to suppress growth. A low value points to inhibition by little substance. In general, IC50 refers to the concentration that inhibits the measured activity by half. Lower therefore signals inhibition by little substance.

In the case of `COc1c(N2CCC(N)C2)c(F)c(N)c2c(=O)c(C(=O)O)cn(C3CC3)c12` (stereo unspecified), the MIC against Staphylococcus aureus [1] amounted to 0.006 µg/mL (≈ 0.0159 µM); in the data set on Cutibacterium acnes it was 0.8 µg/mL (≈ 2.13 µM); in the data set with Bacteroides fragilis, 1.6 µg/mL (≈ 4.25 µM); with Providencia rettgeri, 0.2 µg/mL (≈ 0.531 µM); in the data set with Streptococcus pyogenes, 0.1 µg/mL (≈ 0.266 µM); in the data set on Clostridioides difficile it was 3.1 µg/mL (≈ 8.24 µM). Besides, the MIC in data set [2] was 0.8 µg/mL (≈ 2.13 µM); in the data set on Streptococcus pneumoniae it was 0.05 µg/mL (≈ 0.133 µM); against Escherichia coli [3] it was 0.025 µg/mL (≈ 0.0664 µM); in the data set on Klebsiella pneumoniae it was 0.1 µg/mL (≈ 0.266 µM); against Enterococcus faecalis, 0.05 µg/mL (≈ 0.133 µM); in the data set on Staphylococcus aureus [6], 0.05 µg/mL (≈ 0.133 µM). Further, the MIC turned out to be 0.8 µg/mL (≈ 2.13 µM) with Pseudomonas aeruginosa, 0.025 µg/mL (≈ 0.0664 µM) with Escherichia coli [7], 0.2 µg/mL (≈ 0.531 µM) against Clostridium perfringens and 0.05 µg/mL (≈ 0.133 µM) in the data set with Enterobacter cloacae. Further, the PTD50 in the data set listed under Mus musculus [4] is recorded as above 100 mg. This molecule also showed a No effect dose in the data set filed under Mus musculus [5] of 100 mg.

As for `CC1(CN)CCN(c2cc3c(cc2F)c(=O)c(C(=O)O)cn3C2CC2)C1` (stereo unspecified), the minimum inhibitory concentration (MIC) in the data set with Cutibacterium acnes was 1.6 µg/mL (≈ 4.45 µM); with Bacteroides fragilis, 6.3 µg/mL (≈ 17.5 µM); against Clostridioides difficile, 6.3 µg/mL (≈ 17.5 µM); in [2] it was 1.6 µg/mL (≈ 4.45 µM); against Clostridium perfringens it was 0.2 µg/mL (≈ 0.556 µM). The same molecule yielded a PTD50 in the data set filed under Mus musculus [4] above 100 mg. For the same molecule, in the data set listed under Mus musculus [5], the No effect dose was 100 mg.

Consider `CC1(CN)CCN(c2c(F)c(N)c3c(=O)c(C(=O)O)cn(C4CC4)c3c2F)C1` (stereo unspecified), for which the MIC was determined as 0.4 µg/mL (≈ 1.02 µM) against Cutibacterium acnes; 0.8 µg/mL (≈ 2.04 µM) in the data set with Bacteroides fragilis; 1.6 µg/mL (≈ 4.08 µM) in the data set on Clostridioides difficile; 0.2 µg/mL (≈ 0.51 µM) in [2]; 0.025 µg/mL (≈ 0.0637 µM) against Clostridium perfringens. The same molecule gave a PTD50 in the data set listed under Mus musculus [4] above 30 mg. For the same molecule, the No effect dose in the data set filed under Mus musculus [5] was found to be 30 mg.

In the case of `CCOc1c(N2CCCC(CN)C2)c(F)cc2c(=O)c(C(=O)O)cn(C3CC3)c12` (stereo unspecified), the minimal inhibitory concentration (MIC) was 0.013 µg/mL (≈ 0.0322 µM) in the data set on Staphylococcus aureus [1]; 3.1 µg/mL (≈ 7.68 µM) with Cutibacterium acnes; 3.1 µg/mL (≈ 7.68 µM) against Bacteroides fragilis; above 3.1 µg/mL against Providencia rettgeri; 0.025 µg/mL (≈ 0.062 µM) against Streptococcus pyogenes; 3.1 µg/mL (≈ 7.68 µM) in the data set on Clostridioides difficile. In addition, the MIC in data set [2] was 0.4 µg/mL (≈ 0.991 µM); against Streptococcus pneumoniae, 0.025 µg/mL (≈ 0.062 µM); with Escherichia coli [3], 0.1 µg/mL (≈ 0.248 µM); in the data set with Klebsiella pneumoniae, 0.8 µg/mL (≈ 1.98 µM); against Enterococcus faecalis, 0.05 µg/mL (≈ 0.124 µM); against Staphylococcus aureus [6], 0.05 µg/mL (≈ 0.124 µM). Besides, the MIC is above 3.1 µg/mL in the data set on Pseudomonas aeruginosa, 0.2 µg/mL (≈ 0.496 µM) against Escherichia coli [7], 0.4 µg/mL (≈ 0.991 µM) with Clostridium perfringens and 0.4 µg/mL (≈ 0.991 µM) against Enterobacter cloacae. Besides, the concentration for half-maximal inhibition (IC50) in the data set on V79 stood at 63 µg/mL (≈ 156 µM).

As to `COc1c(N2CC(C)NC(C)C2)c(F)c(N)c2c(=O)c(C(=O)O)cn(C3CC3)c12` (stereo unspecified), the MIC in the data set on Staphylococcus aureus [1] is 0.025 µg/mL (≈ 0.0618 µM); in the data set with Cutibacterium acnes it was 1.6 µg/mL (≈ 3.96 µM); against Bacteroides fragilis it was 1.6 µg/mL (≈ 3.96 µM); in the data set with Providencia rettgeri, 0.8 µg/mL (≈ 1.98 µM); against Streptococcus pyogenes it was 0.1 µg/mL (≈ 0.247 µM); with Clostridioides difficile, 3.1 µg/mL (≈ 7.66 µM). Further, the minimal inhibitory concentration (MIC) worked out at 0.8 µg/mL (≈ 1.98 µM) in data set [2]; 0.05 µg/mL (≈ 0.124 µM) against Streptococcus pneumoniae; 0.1 µg/mL (≈ 0.247 µM) in the data set on Escherichia coli [3]; 0.4 µg/mL (≈ 0.989 µM) in the data set on Klebsiella pneumoniae; 0.2 µg/mL (≈ 0.495 µM) in the data set with Enterococcus faecalis; 0.1 µg/mL (≈ 0.247 µM) against Staphylococcus aureus [6]. Also, the MIC in the data set on Pseudomonas aeruginosa amounted to 3.1 µg/mL (≈ 7.66 µM); with Escherichia coli [7], 0.2 µg/mL (≈ 0.495 µM); against Clostridium perfringens, 0.4 µg/mL (≈ 0.989 µM); against Enterobacter cloacae it was 0.2 µg/mL (≈ 0.495 µM). The molecule also showed a PTD50 in the data set listed under Mus musculus [4] above 100 mg. Besides, the No effect dose in the data set filed under Mus musculus [5] was 100 mg.

Regarding `COc1c(N2CCC(CN)CC2)c(F)cc2c(=O)c(C(=O)O)cn(C3CC3)c12`, the minimal inhibitory concentration (MIC) in the data set on Staphylococcus aureus [1] came to 0.05 µg/mL (≈ 0.128 µM); with Cutibacterium acnes, 0.4 µg/mL (≈ 1.03 µM); in the data set with Bacteroides fragilis it was 0.8 µg/mL (≈ 2.05 µM); against Providencia rettgeri it was 0.4 µg/mL (≈ 1.03 µM); against Streptococcus pyogenes it was 0.025 µg/mL (≈ 0.0642 µM); against Clostridioides difficile, 0.8 µg/mL (≈ 2.05 µM). In addition, the MIC came to 0.4 µg/mL (≈ 1.03 µM) in [2]; 0.025 µg/mL (≈ 0.0642 µM) against Streptococcus pneumoniae; 0.1 µg/mL (≈ 0.257 µM) against Escherichia coli [3]; 0.2 µg/mL (≈ 0.514 µM) in the data set on Klebsiella pneumoniae; 0.05 µg/mL (≈ 0.128 µM) in the data set with Enterococcus faecalis; 0.1 µg/mL (≈ 0.257 µM) against Staphylococcus aureus [6]. Also, the MIC was 1.6 µg/mL (≈ 4.11 µM) against Pseudomonas aeruginosa, 0.1 µg/mL (≈ 0.257 µM) against Escherichia coli [7], 0.4 µg/mL (≈ 1.03 µM) in the data set with Clostridium perfringens and 0.1 µg/mL (≈ 0.257 µM) in the data set with Enterobacter cloacae. Besides, the 50% inhibitory concentration (IC50) with V79 was 94 µg/mL (≈ 241 µM).

`COc1c(N2CCC(N)CC2)c(F)c(N)c2c(=O)c(C(=O)O)cn(C3CC3)c12`: the MIC was 0.013 µg/mL (≈ 0.0333 µM) in the data set with Staphylococcus aureus [1]; 3.1 µg/mL (≈ 7.94 µM) against Cutibacterium acnes; 3.1 µg/mL (≈ 7.94 µM) with Bacteroides fragilis; 0.4 µg/mL (≈ 1.02 µM) against Providencia rettgeri; 0.025 µg/mL (≈ 0.064 µM) against Streptococcus pyogenes; 3.1 µg/mL (≈ 7.94 µM) with Clostridioides difficile. The minimum inhibitory concentration (MIC) in [2] was 1.6 µg/mL (≈ 4.1 µM); in the data set on Streptococcus pneumoniae, 0.013 µg/mL (≈ 0.0333 µM); in the data set on Escherichia coli [3], 0.05 µg/mL (≈ 0.128 µM); against Klebsiella pneumoniae it was 0.2 µg/mL (≈ 0.512 µM); against Enterococcus faecalis, 0.05 µg/mL (≈ 0.128 µM); in the data set on Staphylococcus aureus [6] it was 0.05 µg/mL (≈ 0.128 µM). Further, the minimal inhibitory concentration (MIC) with Pseudomonas aeruginosa stood at 1.6 µg/mL (≈ 4.1 µM); in the data set with Escherichia coli [7], 0.1 µg/mL (≈ 0.256 µM); against Clostridium perfringens it was 0.8 µg/mL (≈ 2.05 µM); in the data set with Enterobacter cloacae, 0.1 µg/mL (≈ 0.256 µM). Inhibition with V79 was half-maximal at 60 µg/mL (≈ 154 µM) (IC50).

Values taken from ChEMBL document CHEMBL1128719, “The synthesis, structure-activity, and structure-side effect relationships of a series of 8-alkoxy- and 5-amino-8-alkoxyquinolone antibacterial agents” (J Med Chem, 1995).
